The values below come from ChEMBL document CHEMBL4219075, “Synthesis and evaluation of novel dolastatin 10 derivatives for versatile conjugations” (Bioorg Med Chem, 2018).

In general, IC50 refers to the concentration needed to halve the response being measured. A high value points to a need for much substance.

Calls of active or inactive are those of the source. No cut-off for these calls is given here. Non-standard residues stand in square brackets, D forms with d. Residues, ends and D or L forms follow the SMILES beside them. *: point of attachment. Dolaproine = CO[C@@H]([C@@H]1CCCN1)[C@@H](C)C(=O)O; Dil = CC[C@H](C)[C@H](NC)[C@@H](CC(=O)O)OC; X1 = C[C@@H](N*)[C@@H](O)c1ccccc1; NMeV = CN[C@H](C(=O)O)C(C)C A value given as a limit tells only on which side of the number the result lay.

Series [1] can be described thus: Permeability of the compound at 200 umol/L after 5 hrs by PAMPA. It counts as ADME. The following applies: read-out: permeability. In short, it runs like this:
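Compound solution in the donor (receiver-plate) wells; 20% MeOH in PBS in the pre-coated filter-plate wells. The assembly was incubated 5 h at room temperature. Donor and acceptor concentrations were measured by LC-MS. Permeability was calculated from filter area 0.3 cm², donor 0.32 mL, acceptor 0.2 mL, t = 18,000 s and equilibrium concentration.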
On the technique in general: The PAMPA barrier holds no transporters, so it reflects passive diffusion.

The next series has as its system SK-OV-3. The experiment in a line: Cytotoxicity against human SKOV3 cells after 2 days by cell titer 96 aqueous one solution based assay. The series is classed as functional. The following applies: SK-OV-3, 48 h. In short, it runs like this:
(§1)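 Cells (DMEM + 10% heat-inactivated FBS for SKOV-3 and A549) seeded at about 5000−50000/well and held overnight at 37°C, 5% CO2. DMSO stocks were diluted into medium with 1% FBS and no folic acid. Compounds at various concentrations were added in triplicate and incubated 2 days. MTS reagent was added for 1–2 h, absorbance read at 490 nm, and percent survival calculated versus untreated wells.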

For series [2], the species on record is Sus scrofa. Nature of the series: Inhibition of porcine brain tubulin polymerization measured every minute for 60 mins by absorbance spectroscopic analysis. In short, it runs like this:
(§2)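 Fluorescence-based HTS kit assay run with porcine brain tubulin at about 100 µg per well in general tubulin buffer. Compound at 3, 1 or 0.3 µM final, in duplicate, added at the start. Run at 37°C for 60 min, reading OD 360 nm (emission 450 nm) each minute. Polymerization compared with buffer-treated tubulin.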

The next series deals with A549. The experiment in a line: Cytotoxicity against human A549 cells after 2 days by cell titer 96 aqueous one solution based assay. It counts as functional. The following applies: A549, 48 h. In short, it runs like this: as §1
Another series deals with L1210. The experiment in a line: Cytotoxicity against mouse L1210 cells after 2 days by cell titer 96 aqueous one solution based assay. The series is classed as functional. The following applies: L1210, 48 h. In short, it runs like this:
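Mouse L1210 leukemia cells in RPMI-1640 + 10% heat-inactivated FBS were seeded at about 5000−50000/well and incubated overnight at 37°C, 5% CO2. Compounds were diluted in RPMI with 1% FBS and no folic acid, added at various concentrations in triplicate, and incubated 2 days. MTS was added for 1–2 h, A490 read, and survival expressed relative to untreated controls.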

A short description of series [3]: Ratio of IC50 for human SKOV3 cells to IC50 for porcine brain tubulin polymerization.
The species entered for series [4] is Sus scrofa. Nature of the series: Inhibition of porcine brain tubulin polymerization at 0.3 to 3 uM measured every minute for 60 mins by absorbance spectroscopic analysis. The essentials: as §2

Turning to `CC[C@H](C)[C@@H]([C@@H](CC(=O)N1CCC[C@H]1[C@H](OC)[C@@H](C)C(=O)N[C@@H](Cc1ccccc1)c1nc(C(=O)NCCNC)cs1)OC)N(C)C(=O)[C@@H](NC(=O)[C@H](C(C)C)N(C)C)C(C)C`, in series [1], the Papp at 5 h, 200 µM came to 0.004 ×10⁻⁶ cm/s. Further, the results for the concentration for half-maximal inhibition (IC50) in the series with SK-OV-3, in the series on A549 and with L1210 were more than 10 nM, 9.9 nM and 27 nM, respectively. Also, in the series filed under Sus scrofa [2], the inhibition result is “Active”.

Regarding `CCNC(=O)c1csc([C@H](Cc2ccccc2)NC(=O)[C@H](C)[C@@H](OC)[C@@H]2CCCN2C(=O)C[C@@H](OC)[C@H]([C@@H](C)CC)N(C)C(=O)[C@@H](NC(=O)[C@H](C(C)C)N(C)C)C(C)C)n1`, in series [1], the Papp at 5 h, 200 µM is 1.7 ×10⁻⁶ cm/s. Also, the IC50 in the series on SK-OV-3 stood at 0.55 nM; with A549 it was 0.74 nM; in the series on L1210 it was 6.5 nM. For the same compound, the inhibition result in the series listed under Sus scrofa [2] is “Active”.

For the compound `CC[C@H](C)[C@@H]([C@@H](CC(=O)N1CCC[C@H]1[C@H](OC)[C@@H](C)C(=O)N[C@@H](Cc1ccccc1)c1nc(C(=O)NCCc2ccc(N)cc2)cs1)OC)N(C)C(=O)[C@@H](NC(=O)[C@H](C(C)C)N(C)C)C(C)C`, in series [3], the “Ratio IC50” value is more than 30. For the same compound, the Papp at 5 h, 200 µM in series [1] amounted to 0.3 ×10⁻⁶ cm/s. Also, the inhibition result in the series listed under Sus scrofa [4] is “Active”. In addition, the IC50 in the series with SK-OV-3 was determined as 0.27 nM; with A549 it was 1.1 nM; in the series with L1210, 4.1 nM.

As for `CC[C@H](C)[C@@H]([C@@H](CC(=O)N1CCC[C@H]1[C@H](OC)[C@@H](C)C(=O)N[C@@H](Cc1ccccc1)c1nc(C(=O)OCCO)cs1)OC)N(C)C(=O)[C@@H](NC(=O)[C@H](C(C)C)N(C)C)C(C)C`, the Papp at 5 h, 200 µM in series [1] is 0.04 ×10⁻⁶ cm/s. The values for the IC50 with SK-OV-3, with A549 and with L1210 were 0.086 nM, 1.8 nM and 4.7 nM, respectively. In addition, the inhibition entry in the series listed under Sus scrofa [2] was “Active”.

For the compound `CC[C@H](C)[C@@H]([C@@H](CC(=O)N1CCC[C@H]1[C@H](OC)[C@@H](C)C(=O)N[C@@H](Cc1ccccc1)c1nc(C(=O)NCCO)cs1)OC)N(C)C(=O)[C@@H](NC(=O)[C@H](C(C)C)N(C)C)C(C)C`, the Papp at 5 h, 200 µM in series [1] stood at 0.02 ×10⁻⁶ cm/s. In addition, the figures for the IC50 in the series on SK-OV-3, in the series on A549 and in the series on L1210 were 4.7 nM, 1.7 nM and 28 nM, respectively. The inhibition result in the series filed under Sus scrofa [2] is “Active”.

With `CC[C@H](C)[C@@H]([C@@H](CC(=O)N1CCC[C@H]1[C@H](OC)[C@@H](C)C(=O)N[C@@H](Cc1ccccc1)c1nc(C(=O)NCCN)cs1)OC)N(C)C(=O)[C@@H](NC(=O)[C@H](C(C)C)N(C)C)C(C)C`, in series [3], the “Ratio IC50” value is listed as more than 30. Besides, the Papp at 5 h, 200 µM in series [1] came to 0.056 ×10⁻⁶ cm/s. In the series filed under Sus scrofa [4], the inhibition result was “Active”. For the same compound, the IC50 was more than 10 nM in the series with SK-OV-3, more than 10 nM in the series on A549 and more than 50 nM with L1210.

For the compound `CC[C@H](C)[C@@H]([C@@H](CC(=O)N1CCC[C@H]1[C@H](OC)[C@@H](C)C(=O)N[C@@H](Cc1ccccc1)c1nc(C(=O)N(C)CCO)cs1)OC)N(C)C(=O)[C@@H](NC(=O)[C@H](C(C)C)N(C)C)C(C)C`, in series [1], the Papp at 5 h, 200 µM was found to be 0.077 ×10⁻⁶ cm/s. The IC50 in the series with SK-OV-3 is 1.5 nM; with A549, 1.6 nM; with L1210, 8.5 nM. The inhibition result in the series filed under Sus scrofa [2] is “Active”.

For `CC[C@H](C)[C@@H]([C@@H](CC(=O)N1CCC[C@H]1[C@H](OC)[C@@H](C)C(=O)N[C@@H](Cc1ccccc1)c1nc(C(=O)NCCc2ccc(O)cc2)cs1)OC)N(C)C(=O)[C@@H](NC(=O)[C@H](C(C)C)N(C)C)C(C)C`, in series [1], the Papp at 5 h, 200 µM stood at 0.36 ×10⁻⁶ cm/s. The IC50 in the series on SK-OV-3 was 0.37 nM; in the series with A549 it was 1.3 nM; with L1210, 5.6 nM. Besides, in the series listed under Sus scrofa [2], the inhibition entry is “Active”.

`CC[C@H](C)[C@@H]([C@@H](CC(=O)N1CCC[C@H]1[C@H](OC)[C@@H](C)C(=O)N[C@@H](Cc1ccccc1)c1nc(C(=O)N(C)CCN)cs1)OC)N(C)C(=O)[C@@H](NC(=O)[C@H](C(C)C)N(C)C)C(C)C`: in series [1], the Papp at 5 h, 200 µM stood at 0.072 ×10⁻⁶ cm/s. Besides, the half-inhibitory concentration (IC50) in the series with SK-OV-3 turned out to be 0.56 nM; with A549, 0.81 nM; with L1210, 12 nM. Further, the inhibition entry in the series filed under Sus scrofa [2] was “Active”.

With `CC[C@H](C)[C@@H]([C@@H](CC(=O)N1CCC[C@H]1[C@H](OC)[C@@H](C)C(=O)N[C@@H](Cc1ccccc1)c1nc(C(=O)OCCS)cs1)OC)N(C)C(=O)[C@@H](NC(=O)[C@H](C(C)C)N(C)C)C(C)C`, the Papp at 5 h, 200 µM in series [1] was 0.005 ×10⁻⁶ cm/s. The IC50 with SK-OV-3 was found to be 0.13 nM; with A549, 6.9 nM; in the series with L1210, 14 nM. In addition, the inhibition entry in the series listed under Sus scrofa [2] was “Active”.

As to `CC[C@H](C)[C@@H]([C@@H](CC(=O)N1CCC[C@H]1[C@H](OC)[C@@H](C)C(=O)N[C@H](C)[C@@H](O)c1ccccc1)OC)N(C)C(=O)[C@@H](NC(=O)[C@@H](NC)C(C)C)C(C)C` (H-[NMeV]V[Dil][Dolaproine]-X1), the Papp at 5 h, 200 µM in series [1] stood at 0.079 ×10⁻⁶ cm/s. The IC50 in the series on SK-OV-3 worked out at 0.66 nM; in the series with A549, 1.3 nM; with L1210 it was 2.1 nM.

As for `CC[C@H](C)[C@@H]([C@@H](CC(=O)N1CCC[C@H]1[C@H](OC)[C@@H](C)C(=O)N[C@@H](Cc1ccccc1)c1nc(C(=O)N(C)CCNC)cs1)OC)N(C)C(=O)[C@@H](NC(=O)[C@H](C(C)C)N(C)C)C(C)C`, the Papp at 5 h, 200 µM in series [1] is less than 0.001 ×10⁻⁶ cm/s. In addition, the concentration for half-maximal inhibition (IC50) in the series with SK-OV-3 came to 0.19 nM; in the series with A549 it was 1.9 nM; in the series with L1210 it was 14 nM. Further, the inhibition result in the series listed under Sus scrofa [2] was “Active”.

With `CC[C@H](C)[C@@H]([C@@H](CC(=O)N1CCC[C@H]1[C@H](OC)[C@@H](C)C(=O)N[C@@H](Cc1ccccc1)c1nc(C(=O)NCCS)cs1)OC)N(C)C(=O)[C@@H](NC(=O)[C@H](C(C)C)N(C)C)C(C)C`, the Papp at 5 h, 200 µM in series [1] came out at 1.1 ×10⁻⁶ cm/s. Also, the IC50 in the series on SK-OV-3 was determined as 0.44 nM; in the series on A549, 1.9 nM; in the series on L1210 it was 31 nM. In addition, in the series listed under Sus scrofa [2], the inhibition result is “Active”.

In the case of `CCOC(=O)c1csc([C@H](Cc2ccccc2)NC(=O)[C@H](C)[C@@H](OC)[C@@H]2CCCN2C(=O)C[C@@H](OC)[C@H]([C@@H](C)CC)N(C)C(=O)[C@@H](NC(=O)[C@H](C(C)C)N(C)C)C(C)C)n1`, the Papp at 5 h, 200 µM in series [1] stood at 3.2 ×10⁻⁶ cm/s. Further, the IC50 with SK-OV-3 turned out to be 0.024 nM. In the series filed under Sus scrofa [2], the inhibition result is “Active”.

`CC[C@H](C)[C@@H]([C@@H](CC(=O)N1CCC[C@H]1[C@H](OC)[C@@H](C)C(=O)N[C@@H](Cc1ccccc1)c1nc(C(=O)N(C)CCS)cs1)OC)N(C)C(=O)[C@@H](NC(=O)[C@H](C(C)C)N(C)C)C(C)C`: the Papp at 5 h, 200 µM in series [1] is 1.1 ×10⁻⁶ cm/s. Further, the values for the IC50 with SK-OV-3, in the series on A549 and in the series on L1210 were 1.1 nM, 1.2 nM and 7 nM, respectively. Also, in the series listed under Sus scrofa [2], the inhibition result was “Active”.

Consider `CC[C@H](C)[C@@H]([C@@H](CC(=O)N1CCC[C@H]1[C@H](OC)[C@@H](C)C(=O)N[C@@H](Cc1ccccc1)c1nc(C(=O)OCCN)cs1)OC)N(C)C(=O)[C@@H](NC(=O)[C@H](C(C)C)N(C)C)C(C)C`, for which, in series [1], the Papp at 5 h, 200 µM amounted to 0.007 ×10⁻⁶ cm/s. Moreover, the figures for the IC50 with SK-OV-3, in the series on A549 and with L1210 were 0.85 nM, 0.83 nM and 29 nM, respectively. Also, the inhibition entry in the series filed under Sus scrofa [2] is “Active”.
